Active and inactive are the calls of the source. The calls are words filed in the database; no cut-off is given here.
Key:
Cathepsin S = Cathepsin S (Homo sapiens, UniProt P25774); test: Inhibition of human recombinant cathepsin S by fluorescence assay
Method in brief: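 Recombinant human Cat S, fluorometric readout using Z-Leu-Leu-Arg-AMC substrate; IC50 reported.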

Procathepsin L = Procathepsin L (Homo sapiens, UniProt P07711); test: Inhibition of human recombinant cathepsin L by fluorescence assay
Method in brief: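 Recombinant human Cat L measured fluorometrically with Z-Phe-Arg-AMC as substrate; IC50 reported.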

Cathepsin K = biological target: T1, Cathepsin K (Homo sapiens, UniProt P43235); test: Inhibition of human recombinant cathepsin K by fluorescence assay
T1 sequence (P43235 whole entry): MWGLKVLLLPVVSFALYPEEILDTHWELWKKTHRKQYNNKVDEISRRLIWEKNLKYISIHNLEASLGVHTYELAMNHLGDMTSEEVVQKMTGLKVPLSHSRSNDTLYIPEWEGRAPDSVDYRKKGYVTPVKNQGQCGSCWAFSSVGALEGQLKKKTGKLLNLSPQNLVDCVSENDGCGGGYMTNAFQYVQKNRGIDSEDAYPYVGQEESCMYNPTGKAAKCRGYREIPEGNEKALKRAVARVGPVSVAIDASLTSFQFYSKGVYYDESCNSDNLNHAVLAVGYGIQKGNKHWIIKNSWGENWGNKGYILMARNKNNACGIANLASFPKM
Method in brief: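 Fluorometric assay with recombinant human Cat K; Z-Phe-Arg-AMC substrate; IC50 determined.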

[1] = biological target: Cathepsin S (Mus musculus) (UniProt O70370); test: Inhibition of cathepsin S in mouse splenocytes assessed as MHC2 associated invariant chain degradation at 10 uM; format: cell-based
Method in brief: (§1)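 Cellular secondary assay in mouse splenocytes; degradation of MHC class II associated invariant chain monitored after compound exposure at a single concentration.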

[2] = Plasma clearance in Sprague-Dawley rat at 1.6 mg/kg, iv or 4.0 mg/kg, po; format: ADME, organism-based
[3] = AUC in Sprague-Dawley rat at 1.0 mg/kg, po; format: ADME, organism-based; parameters: dose 1 mg/kg, route oral; settings: plasma
[4] = Cmax in Sprague-Dawley rat at 1.0 mg/kg, po; format: ADME, organism-based; parameters: dose 1 mg/kg, route oral; settings: in vivo
[5] = Half life in Sprague-Dawley rat at 1.6 mg/kg, iv; format: ADME, organism-based; parameters: dose 1.6 mg/kg, route intravenous; settings: in vivo
[6] = Oral bioavailability in Sprague-Dawley rat at 4.0 mg/kg, po; format: ADME, organism-based; settings: in vivo
[7] = biological target: Cathepsin S (Mus musculus) (UniProt O70370); test: Inhibition of cathepsin S in mouse splenocytes assessed as MHC2 associated invariant chain degradation at 1 uM; format: cell-based; method in brief: as §1
[8] = Half life in Sprague-Dawley rat at 1.0 mg/kg, iv; format: ADME, organism-based; parameters: dose 1 mg/kg, route intravenous; settings: in vivo
[9] = Plasma clearance in Sprague-Dawley rat at 1.0 mg/kg, iv or 3.0 mg/kg, po; format: ADME, organism-based
[10] = Oral bioavailability in Sprague-Dawley rat at 3.0mg/kg, po; format: ADME, organism-based; settings: in vivo, 3 mg/kg

Chain of Procathepsin L (P07711 whole entry): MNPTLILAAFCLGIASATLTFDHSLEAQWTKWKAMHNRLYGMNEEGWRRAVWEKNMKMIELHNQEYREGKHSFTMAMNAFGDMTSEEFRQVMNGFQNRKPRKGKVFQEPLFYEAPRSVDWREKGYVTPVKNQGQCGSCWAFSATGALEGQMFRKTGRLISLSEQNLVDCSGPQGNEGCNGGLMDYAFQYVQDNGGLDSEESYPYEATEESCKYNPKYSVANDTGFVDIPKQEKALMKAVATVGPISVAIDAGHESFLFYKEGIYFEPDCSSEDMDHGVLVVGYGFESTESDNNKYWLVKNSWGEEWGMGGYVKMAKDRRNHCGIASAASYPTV
Chain of Cathepsin S (P25774 whole entry): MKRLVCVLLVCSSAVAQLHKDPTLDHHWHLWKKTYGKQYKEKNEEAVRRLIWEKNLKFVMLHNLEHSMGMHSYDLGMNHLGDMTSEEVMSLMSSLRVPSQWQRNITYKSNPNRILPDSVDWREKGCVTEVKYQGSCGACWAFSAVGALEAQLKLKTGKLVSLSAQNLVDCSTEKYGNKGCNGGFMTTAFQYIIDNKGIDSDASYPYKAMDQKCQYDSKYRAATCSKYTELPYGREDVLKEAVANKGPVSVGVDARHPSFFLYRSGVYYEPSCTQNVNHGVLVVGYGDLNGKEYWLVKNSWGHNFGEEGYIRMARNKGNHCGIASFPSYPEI

SMILES	IC50 (Cathepsin S)	IC50 (Procathepsin L)	IC50 (Cathepsin K)	further results
N#Cc1ncc2cc(Cc3ccc(Cl)cc3)n(CCC3CCCC3)c2n1	7 nM	260 nM	17 nM	–
N#Cc1ncc2cc(Cc3ccc(Cl)cc3)n(CC3CCCCC3)c2n1	110 nM	370 nM	6 nM	–
CC(=O)Nc1ccc(OCc2cc3cnc(C#N)nc3n2CCC2CCCCC2)cc1	8 nM	> 1000 nM	> 1000 nM	–
N#Cc1ncc2cc(CNc3ccccc3)n(CCC3CCCCC3)c2n1	24 nM	> 1000 nM	> 1000 nM	–
N#Cc1ncc2cc(COc3cccc(CCC(=O)O)c3)n(CCC3CCCCC3)c2n1	6 nM	> 5000 nM	> 5000 nM	Activity [1]: inactive
N#Cc1ncc2cc(Cc3ccc(Cl)cc3)n(CCc3ccccc3)c2n1	64 nM	23 nM	100 nM	–
N#Cc1ncc2cc(Cc3cccc4ccccc34)n(CCC3CCCCC3)c2n1	440 nM	–	–	–
N#Cc1ncc2cc(Cc3ccc(Cl)cc3)n(CCN3CCCCC3)c2n1	> 1000 nM	> 1000 nM	> 1000 nM	–
N#Cc1ncc2cc(Cc3ccc(Cl)cc3)n(CCc3cccc(Cl)c3)c2n1	190 nM	40 nM	> 1000 nM	–
N#Cc1ncc2cc(COc3ccc(C(=O)O)cc3)n(CCC3CCCCC3)c2n1	16 nM	> 2000 nM	> 2000 nM	Activity [1]: inactive
COc1ccc(Cc2cc3cnc(C#N)nc3n2CCC2CCCCC2)cc1	110 nM	> 1000 nM	280 nM	–
N#Cc1ncc2cc(CC3CCCCC3)n(CCC3CCCCC3)c2n1	140 nM	> 1000 nM	–	–
N#Cc1ncc2cc(CSc3ccncc3)n(CCC3CCCCC3)c2n1	6 nM	> 1000 nM	480 nM	–
N#Cc1ncc2cc(COc3cccc(C(N)=O)c3)n(CCC3CCCCC3)c2n1	7 nM	> 1000 nM	390 nM	–
N#Cc1ncc2cc(COc3ccc(C(N)=O)cc3)n(CCC3CCCCC3)c2n1	2 nM	> 1000 nM	280 nM	clearance [2]: 83.3 mL/min/kg; AUC [3]: 0.108 µM·h; Cmax [4]: 25 nM; half-life [5]: 0.7 h; bioavailability [6]: 21%
CC(C)(C)CCCn1c(Cc2ccc(Cl)cc2)cc2cnc(C#N)nc21	320 nM	> 1000 nM	100 nM	–

SMILES	IC50 (Cathepsin S)	IC50 (Procathepsin L)	IC50 (Cathepsin K)	further results
CC(C)C[C@@H](NC(=O)N1CCOCC1)C(=O)N[C@@H](/C=C/S(=O)(=O)c1ccccc1)CCc1ccccc1	–	–	–	Activity [7]: Active
N#Cc1ncc2cc(COc3ccccn3)n(CCC3CCCCC3)c2n1	11 nM	790 nM	250 nM	–
CCC(=O)Nc1ccc(OCc2cc3cnc(C#N)nc3n2CCC2CCCCC2)cc1	12 nM	> 4000 nM	> 1500 nM	–
CC(=O)N1CC=C(c2ccc(OCc3cc4cnc(C#N)nc4n3CCC3CCCCC3)cc2)CC1	13 nM	> 1000 nM	> 1000 nM	half-life [8]: 1.4 h; clearance [9]: 41.7 mL/min/kg; AUC [3]: 0.346 µM·h; Cmax [4]: 43 nM; bioavailability [10]: 38%
CC(C)(C)Cn1c(Cc2ccc(Cl)cc2)cc2cnc(C#N)nc21	–	96 nM	< 1 nM	–
N#Cc1ncc2cc(Cc3ccc(Cl)cc3)n(CCC3CCCCC3)c2n1	21 nM	320 nM	220 nM	–
N#Cc1ncc2cc(Cc3ccc(Cl)cc3)n(CCCC3CCCCC3)c2n1	150 nM	> 1000 nM	> 1000 nM	–
N#Cc1ncc2cc(Cc3ccc(Cl)cc3)n(CCc3ccc(Cl)cc3)c2n1	19 nM	86 nM	> 1000 nM	–
N#Cc1ncc2cc(Cc3ccc(Cl)cc3)n(CCC3CCCCCC3)c2n1	33 nM	840 nM	> 1000 nM	–
CN(Cc1cc2cnc(C#N)nc2n1CCC1CCCCC1)c1ccccc1	52 nM	> 1000 nM	> 1000 nM	–
N#Cc1ncc2cc(Cc3ccc(Cl)cc3)n(CCC3CCCCCCC3)c2n1	99 nM	> 1000 nM	> 1000 nM	–
CC(=O)N1CCC(c2ccc(OCc3cc4cnc(C#N)nc4n3CCC3CCCCC3)cc2)CC1	15 nM	> 1000 nM	> 1000 nM	half-life [8]: 1.3 h; clearance [9]: 88.3 mL/min/kg; AUC [3]: 0.103 µM·h; Cmax [4]: 17 nM; bioavailability [10]: 25%
N#Cc1ncc2cc(COc3ccccc3)n(CCC3CCCCC3)c2n1	10 nM	> 1000 nM	> 1000 nM	–
CC(C)(C)CCn1c(Cc2ccc(Cl)cc2)cc2cnc(C#N)nc21	2 nM	18 nM	< 1 nM	Activity [7]: Active
CC(=O)N1CCN(c2ccc(OCc3cc4cnc(C#N)nc4n3CCC3CCCCC3)cc2)CC1	9 nM	> 4000 nM	> 1500 nM	half-life [8]: 1.2 h; clearance [9]: 66.7 mL/min/kg; Activity [7]: Active; AUC [3]: 0.242 µM·h; Cmax [4]: 34 nM; bioavailability [10]: 47%

— ChEMBL document CHEMBL1155066, “Discovery of selective and nonpeptidic cathepsin S inhibitors” (Bioorg Med Chem Lett, 2008)
